# Source: ChEMBL document CHEMBL4811275, “Iodinated 1,2-diacylhydrazines, benzohydrazide-hydrazones and their analogues as dual antimicrobial and cytotoxic agents” (Bioorg Med Chem, 2021)
# Activity calls are given as the source filed them. No cut-off for these calls is given here.
# How the values were obtained:
# Staphylococcus aureus [1] = assay: Antibacterial activity against Staphylococcus aureus ATCC 29213 assessed as reduction in bacterial growth incubated for 24 hrs by broth microdilution method; type: functional
# Method in brief: (§1)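 Cation-adjusted Mueller-Hinton broth microdilution per EUCAST, modified; compounds from DMSO stocks, final DMSO ≤1% v/v; scale starting from 0.49 µM. Static incubation at 35 ± 2 °C, dark, humidified, read at 24 and 48 h. MIC = lowest concentration with no visible growth by eye; duplicates, parallel readings within one dilution step; growth and medium/DMSO controls included.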
# Staphylococcus aureus [2] = assay: Antibacterial activity against Staphylococcus aureus ATCC 29213 assessed as reduction in bacterial growth incubated for 48 hrs by broth microdilution method; type: functional; method in brief: as §1
# Staphylococcus aureus [3] = assay: Antibacterial activity against methicillin-resistant Staphylococcus aureus ATCC 43300 assessed as reduction in bacterial growth incubated for 24 hrs by broth microdilution method; type: functional
# Method in brief: (§2)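 EUCAST-based broth microdilution in cation-adjusted Mueller-Hinton broth. DMSO stocks, final DMSO ≤1% v/v, concentration scale starting from 0.49 µM. Static incubation at 35 ± 2 °C, dark and humidified. Run in duplicate, accepted only if parallel MICs differ by at most one dilution step. MIC is the lowest concentration with no visible growth by naked eye.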
# Staphylococcus aureus [4] = assay: Antibacterial activity against methicillin-resistant Staphylococcus aureus ATCC 43300 assessed as reduction in bacterial growth incubated for 48 hrs by broth microdilution method; type: functional; method in brief: as §2
# [5] = system: Staphylococcus epidermidis; assay: Antibacterial activity against Staphylococcus epidermidis ATCC 12228 assessed as reduction in bacterial growth incubated for 24 hrs by broth microdilution method; type: functional; method in brief: as §1
# [6] = system: Staphylococcus epidermidis; assay: Antibacterial activity against Staphylococcus epidermidis ATCC 12228 assessed as reduction in bacterial growth incubated for 48 hrs by broth microdilution method; type: functional; method in brief: as §1
# Enterococcus faecalis [7] = assay: Antibacterial activity against Enterococcus faecalis ATCC 29212 assessed as reduction in bacterial growth incubated for 24 hrs by broth microdilution method; type: functional; method in brief: as §1
# Enterococcus faecalis [8] = assay: Antibacterial activity against Enterococcus faecalis ATCC 29212 assessed as reduction in bacterial growth incubated for 48 hrs by broth microdilution method; type: functional; method in brief: as §1
# Escherichia coli [9] = assay: Antibacterial activity against Escherichia coli ATCC 25922 assessed as reduction in bacterial growth incubated for 24 hrs by broth microdilution method; type: functional; method in brief: as §1
# Escherichia coli [10] = assay: Antibacterial activity against Escherichia coli ATCC 25922 assessed as reduction in bacterial growth incubated for 48 hrs by broth microdilution method; type: functional; method in brief: as §1
# Candida albicans [11] = assay: Antifungal activity against Candida albicans ATCC 24443 assessed as reduction in fungal growth incubated for 24 hrs by broth microdilution method; type: functional
# Method in brief: (§3)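 Broth microdilution per EUCAST (yeasts and moulds), modified: twofold dilutions from DMSO (final ≤1% v/v) in RPMI-1640 with L-glutamine, 2% glucose, MOPS-buffered pH 7.0; scale from 0.49 µM. Static, dark, humidified, 35 ± 2 °C for 24 and 48 h (Trichophyton interdigitale 72 and 120 h). MIC = complete visible inhibition by eye; duplicates within one dilution step.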
# Candida albicans [12] = assay: Antifungal activity against Candida albicans ATCC 24443 assessed as reduction in fungal growth incubated for 48 hrs by broth microdilution method; type: functional; method in brief: as §3
# Pichia kudriavzevii [13] = assay: Antifungal activity against Candida krusei ATCC 6258 assessed as reduction in fungal growth incubated for 24 hrs by broth microdilution method; type: functional; method in brief: as §3
# Pichia kudriavzevii [14] = assay: Antifungal activity against Candida krusei ATCC 6258 assessed as reduction in fungal growth incubated for 48 hrs by broth microdilution method; type: functional; method in brief: as §3
# Candida parapsilosis [15] = assay: Antifungal activity against Candida parapsilosis ATCC 22019 assessed as reduction in fungal growth incubated for 24 hrs by broth microdilution method; type: functional; conditions: Lodderomyces parapsilosis; method in brief: as §3
# Candida parapsilosis [16] = assay: Antifungal activity against Candida parapsilosis ATCC 22019 assessed as reduction in fungal growth incubated for 48 hrs by broth microdilution method; type: functional; conditions: Lodderomyces parapsilosis; method in brief: as §3
# Lichtheimia corymbifera [17] = assay: Antifungal activity against Lichtheimia corymbifera CCM 8077 assessed as reduction in fungal growth incubated for 24 hrs by broth microdilution method; type: functional; method in brief: as §3
# Lichtheimia corymbifera [18] = assay: Antifungal activity against Lichtheimia corymbifera CCM 8077 assessed as reduction in fungal growth incubated for 48 hrs by broth microdilution method; type: functional; method in brief: as §3
# [19] = system: Trichophyton interdigitale; assay: Antifungal activity against Trichophyton interdigitale ATCC 9533 assessed as reduction in fungal growth incubated for 72 hrs by broth microdilution method; type: functional; method in brief: as §3
# [20] = system: Trichophyton interdigitale; assay: Antifungal activity against Trichophyton interdigitale ATCC 9533 assessed as reduction in fungal growth incubated for 120 hrs by broth microdilution method; type: functional; method in brief: as §3
# HepG2 [21] = assay: Cytotoxicity against human HepG2 cells assessed as reduction in cell viability incubated for 24 hrs by cell-titer 96 aqueous one solution cell proliferation assay; type: functional, cell-based; conditions: HepG2, 24 h
# HK-2 = assay: Cytotoxicity against human HK-2 cells assessed as reduction in cell viability incubated for 24 hrs by cell-titer 96 aqueous one solution cell proliferation assay; type: cell-based; conditions: HK-2, 24 h
# HepG2 [22] = assay: Antiproliferative activity against human HepG2 cells assessed as increase in caspase 3/7 level at 100 uM incubated for 24 hrs by Caspase-glo reagent based microplate reader analysis relative to control; type: functional
# Method in brief: (§4)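 HepG2 cells seeded at 15 000/well, compounds diluted in complete MEM, 24 h at 37 °C, 5% CO2; untreated vehicle controls. Caspase-Glo 3/7 reagent added, shaken 350 rpm at room temperature 60 min in dark, luminescence read. Expressed as fold of untreated control; triplicate wells, mean ± SD with n = 6.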
# HepG2 [23] = assay: Antiproliferative activity against human HepG2 cells assessed as increase in caspase 3/7 level at 1 uM incubated for 24 hrs by Caspase-glo reagent based microplate reader analysis relative to control; type: functional; method in brief: as §4
# Candida albicans [24] = assay: Antifungal activity against Candida albicans ATCC 24443 assessed as reduction in fungal growth incubated for 24 hrs by broth microdilution method based spectrophotometric analysis; type: functional
# Candida albicans [25] = assay: Antifungal activity against Candida albicans ATCC 24443 assessed as reduction in fungal growth incubated for 48 hrs by broth microdilution method based spectrophotometric analysis; type: functional
# Pichia kudriavzevii [26] = assay: Antifungal activity against Candida krusei ATCC 6258 assessed as reduction in fungal growth incubated for 24 hrs by broth microdilution method based spectrophotometric analysis; type: functional
# Pichia kudriavzevii [27] = assay: Antifungal activity against Candida krusei ATCC 6258 assessed as reduction in fungal growth incubated for 48 hrs by broth microdilution method based spectrophotometric analysis; type: functional
# Candida parapsilosis [28] = assay: Antifungal activity against Candida parapsilosis ATCC 22019 assessed as reduction in fungal growth incubated for 24 hrs by broth microdilution method based spectrophotometric analysis; type: functional; conditions: Lodderomyces parapsilosis
# Candida parapsilosis [29] = assay: Antifungal activity against Candida parapsilosis ATCC 22019 assessed as reduction in fungal growth incubated for 48 hrs by broth microdilution method based spectrophotometric analysis; type: functional; conditions: Lodderomyces parapsilosis
# Lichtheimia corymbifera [30] = assay: Antifungal activity against Lichtheimia corymbifera CCM 8077 assessed as reduction in fungal growth incubated for 24 hrs by broth microdilution method based spectrophotometric analysis; type: functional
# Lichtheimia corymbifera [31] = assay: Antifungal activity against Lichtheimia corymbifera CCM 8077 assessed as reduction in fungal growth incubated for 48 hrs by broth microdilution method based spectrophotometric analysis; type: functional
# [32] = system: Trichophyton interdigitale; assay: Antifungal activity against Trichophyton interdigitale ATCC 9533 assessed as reduction in fungal growth incubated for 72 hrs by broth microdilution method based spectrophotometric analysis; type: functional
# [33] = system: Trichophyton interdigitale; assay: Antifungal activity against Trichophyton interdigitale ATCC 9533 assessed as reduction in fungal growth incubated for 120 hrs by broth microdilution method based spectrophotometric analysis; type: functional
# Pseudomonas aeruginosa = assay: Antibacterial activity against Pseudomonas aeruginosa ATCC 27853 assessed as reduction in bacterial growth measured for 24 to 48 hrs by broth microdilution method; type: functional, organism-based; conditions: time 24-48 hrs; method in brief: as §1
# Klebsiella pneumoniae = assay: Antibacterial activity against Klebsiella pneumoniae ATCC 10031 assessed as reduction in bacterial growth measured for 24 to 48 hrs by broth microdilution method; type: functional, organism-based; conditions: time 24-48 hrs; method in brief: as §1
# Serratia marcescens = assay: Antibacterial activity against clinical isolate Serratia marcescens assessed as reduction in bacterial growth measured for 24 to 48 hrs by broth microdilution method; type: functional, organism-based; conditions: time 24-48 hrs; method in brief: as §1
# Staphylococcus aureus [34] = assay: Antibacterial activity against methicillin-susceptible Staphylococcus aureus CCM 4223 assessed as reduction in bacterial growth measured for 24 to 48 hrs by broth microdilution method; type: functional, organism-based; conditions: time 24-48 hrs; method in brief: as §1
# [35] = Therapeutic index, ratio of IC50 for cytotoxicity against human HepG2 cells to MIC for antifungal activity against Candida albicans ATCC 24443
SMILES,MIC (Staphylococcus aureus [1]) [µM],MIC (Staphylococcus aureus [2]) [µM],MIC (Staphylococcus aureus [3]) [µM],MIC (Staphylococcus aureus [4]) [µM],MIC [5] [µM],MIC [6] [µM],MIC (Enterococcus faecalis [7]) [µM],MIC (Enterococcus faecalis [8]) [µM],MIC (Escherichia coli [9]) [µM],MIC (Escherichia coli [10]) [µM],MIC (Candida albicans [11]) [µM],MIC (Candida albicans [12]) [µM],MIC (Pichia kudriavzevii [13]) [µM],MIC (Pichia kudriavzevii [14]) [µM],MIC (Candida parapsilosis [15]) [µM],MIC (Candida parapsilosis [16]) [µM],MIC (Lichtheimia corymbifera [17]) [µM],MIC (Lichtheimia corymbifera [18]) [µM],MIC [19] [µM],IC50 (HepG2 [21]) [µM],further results
Oc1c(I)cc(I)cc1CNNC(O)c1ccc(F)cc1 (centres undefined),15.6,15.6,31.2,62.5,7.81,7.81,15.6,15.6,> 500,> 500,> 500,> 500,> 500,> 500,> 500,> 500,> 500,> 500,62.5,41.9,MIC [20]: 62.5 µM
O=C(N/N=C/c1cc(I)cc(I)c1O)c1ccc(F)cc1,15.6,31.2,15.6,31.2,31.2,31.2,31.2,62.5,> 500,> 500,62.5,125,125,125,62.5,125,125,125,15.6,12.1,MIC [20]: 62.5 µM; IC50 (HK-2): 55.6 µM; fold change (FC) (HepG2 [22]): 1.33; fold change (FC) (HepG2 [23]): 1.36
OC(Cn1cncn1)(Cn1cncn1)c1ccc(F)cc1F [FLUCONAZOLE],,,,,,,,,,,,,,,,,,,,,MIC (Candida albicans [24]): 6.5 µM; MIC (Candida albicans [25]): 6.5 µM; MIC (Pichia kudriavzevii [26]): > 104 µM; MIC (Pichia kudriavzevii [27]): > 104 µM; MIC (Candida parapsilosis [28]): 3.3 µM; MIC (Candida parapsilosis [29]): 3.3 µM; MIC (Lichtheimia corymbifera [30]): > 104 µM; MIC (Lichtheimia corymbifera [31]): > 104 µM; MIC [32]: 52.2 µM; MIC [33]: 52.2 µM
O=C(N/N=C/c1cc(I)cc(I)c1O)c1ccc(C(F)(F)F)cc1,31.2,31.2,31.2,31.2,31.2,31.2,31.2,31.2,> 250,> 250,,,,,,,,,,11.7,IC50 (HK-2): 49.9 µM; fold change (FC) (HepG2 [22]): 1.37
O=C(N/N=C/c1cc(I)cc(I)c1O)c1ccc(O)cc1,31.2,62.5,62.5,62.5,62.5,125,250,250,250,250,,,,,,,,,,19.2,Activity (Pseudomonas aeruginosa): inactive; Activity (Klebsiella pneumoniae): inactive; Activity (Serratia marcescens): inactive; Activity (Staphylococcus aureus [34]): Active
O=C(N/N=C/c1cc(I)cc(I)c1O)c1ccc([N+](=O)[O-])cc1,31.2,62.5,31.2,62.5,31.2,62.5,62.5,125,> 125,> 125,1.95,7.81,62.5,> 125,> 125,> 125,31.2,62.5,3.9,24.7,MIC [20]: 15.6 µM; IC50 (HK-2): 26.8 µM; Ratio [35]: 13.1
O=C(NNCc1cc(I)cc(I)c1O)c1ccc(F)cc1,62.5,125,62.5,125,62.5,62.5,31.2,62.5,> 500,> 500,125,> 125,> 125,> 125,> 125,> 125,15.6,31.2,15.6,52.2,MIC [20]: 31.2 µM
CC(C)(C)c1ccc(C(=O)N/N=C/c2cc(I)c(O)c(I)c2)cc1,125,125,125,250,125,250,250,500,> 500,> 500,,,,,,,,,,45.9,IC50 (HK-2): > 250 µM
